ChEMBL document CHEMBL3808334, “Synthesis and in vitro evaluation of novel triazine analogues as anticancer agents and their interaction studies with bovine serum albumin” (Eur J Med Chem, 2016)

Assays:
[1] = Growth inhibition of human RXF393 cells assessed as cell growth at 10^-4 M incubated for 48 hrs by sulforhodamine B assay; format: functional; details: RXF 393, 48 h, read-out: Activity
[2] = Growth inhibition of human UO31 cells assessed as cell growth at 10^-4 M incubated for 48 hrs by sulforhodamine B assay; format: functional; details: UO-31, 48 h, read-out: Activity
[3] = Growth inhibition of human HCC2998 cells incubated for 48 hrs by sulforhodamine B assay; format: functional; details: HCC 2998, 48 h
In short: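 Cells seeded at 5,000–40,000/well according to doubling time and preincubated 24 h at 37 °C, 5% CO2. Time-zero plates were TCA-fixed. DMSO concentrate was diluted in medium with 50 µg/ml gentamicin to give five concentrations (10-fold or ½ log steps), then exposed 48 h. Cells were TCA-fixed, stained with 0.4% SRB and read at 515 nm. Percent growth was taken against time-zero and control; GI50, TGI and LC50 derived.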

[4] = Growth inhibition of human OVCAR4 cells incubated for 48 hrs by sulforhodamine B assay; format: functional; details: OVCAR-4, 48 h
In short: (§1)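 Cells were plated at 5,000–40,000 per well according to doubling time and preincubated 24 h at 37 °C in 5% CO2; time-zero plates were then TCA-fixed. Five concentrations (10-fold or ½-log dilutions, DMSO stock) were incubated 48 h. Cells were TCA-fixed, stained with 0.4% SRB and read at 515 nm. GI50 was taken where [(Ti−Tz)/(C−Tz)]×100 = 50.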

[5] = Growth inhibition of human SKOV3 cells incubated for 48 hrs by sulforhodamine B assay; format: functional; details: SK-OV-3, 48 h; in short: as §1
A498 [6] = experiment: Growth inhibition of human A498 cells incubated for 48 hrs by sulforhodamine B assay; format: functional; details: A498, 48 h
In short: (§2)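 Five-dose assay: five concentrations from 10-fold or ½-log serial dilutions. Cells are plated at 5,000–40,000 per well according to doubling time, grown 24 h, then exposed 48 h at 37 °C, 5% CO₂. Fixed with cold 50% TCA (final addition) for 60 min at 4 °C and stained with 0.4% SRB in 1% acetic acid. Bound dye is solubilized in 10 mM Tris base and read at 515 nm. GI₅₀ is where [(Ti−Tz)/(C−Tz)]×100 = 50, with a time-zero plate as Tz.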

[7] = Growth inhibition of human TK10 cells assessed as cell growth at 10^-8 M incubated for 48 hrs by sulforhodamine B assay; format: functional; details: TK-10, 48 h, read-out: Activity
[8] = Growth inhibition of human UO31 cells assessed as cell growth at 10^-8 M incubated for 48 hrs by sulforhodamine B assay; format: functional; details: UO-31, 48 h, read-out: Activity
[9] = Growth inhibition of human PC3 cells assessed as cell growth at 10^-8 M incubated for 48 hrs by sulforhodamine B assay; format: functional; details: PC-3, 48 h, read-out: Activity
SR [10] = experiment: Growth inhibition of human SR cells assessed as cell growth at 10^-7 M incubated for 48 hrs by sulforhodamine B assay; format: functional; details: read-out: Activity
A549 [11] = experiment: Growth inhibition of human A549/ATCC cells assessed as cell growth at 10^-7 M incubated for 48 hrs by sulforhodamine B assay; format: functional; details: A549, 48 h, read-out: Activity; in short: as §2
NCI-H23 = experiment: Growth inhibition of human NCI-H23 cells assessed as cell growth at 10^-7 M incubated for 48 hrs by sulforhodamine B assay; format: functional; details: NCI-H23, 48 h, read-out: Activity
[12] = Growth inhibition of human TK10 cells assessed as cell growth at 10^-5 M incubated for 48 hrs by sulforhodamine B assay; format: functional; details: TK-10, 48 h, read-out: Activity
SR [13] = experiment: Growth inhibition of human SR cells assessed as cell growth at 10^-4 M incubated for 48 hrs by sulforhodamine B assay; format: functional; details: read-out: Activity
A549 [14] = experiment: Growth inhibition of human A549/ATCC cells assessed as cell growth at 10^-4 M incubated for 48 hrs by sulforhodamine B assay; format: functional; details: A549, 48 h, read-out: Activity
NCI-H522 = experiment: Growth inhibition of human NCI-H522 cells assessed as cell growth at 10^-4 M incubated for 48 hrs by sulforhodamine B assay; format: functional; details: NCI-H522, 48 h, read-out: Activity
[15] = Growth inhibition of human OVCAR4 cells assessed as cell growth at 10^-4 M incubated for 48 hrs by sulforhodamine B assay; format: functional; details: OVCAR-4, 48 h, read-out: Activity
A498 [16] = experiment: Growth inhibition of human A498 cells assessed as cell growth at 10^-4 M incubated for 48 hrs by sulforhodamine B assay; format: functional; details: A498, 48 h, read-out: Activity; in short: as §2
MDA-MB-468 = experiment: Growth inhibition of human MDA-MB-468 cells assessed as cell growth at 10^-7 M incubated for 48 hrs by sulforhodamine B assay; format: functional; details: MDA-MB-468, 48 h, read-out: Activity
NCI-H322M = experiment: Growth inhibition of human NCI-H322M cells assessed as cell growth at 10^-8 M incubated for 48 hrs by sulforhodamine B assay; format: functional; details: read-out: Activity
[17] = Growth inhibition of human SF295 cells assessed as cell growth at 10^-8 M incubated for 48 hrs by sulforhodamine B assay; format: functional; details: SF-295, 48 h, read-out: Activity
Albumin = Albumin (Bos taurus, UniProt P02769); experiment: Binding affinity to bovine serum albumin assessed as binding constant in absorption spectra by Benesie-Hildebrand plot analysis; format: ADME; details: cattle, isolated protein
Sequence of Albumin (P02769 whole entry): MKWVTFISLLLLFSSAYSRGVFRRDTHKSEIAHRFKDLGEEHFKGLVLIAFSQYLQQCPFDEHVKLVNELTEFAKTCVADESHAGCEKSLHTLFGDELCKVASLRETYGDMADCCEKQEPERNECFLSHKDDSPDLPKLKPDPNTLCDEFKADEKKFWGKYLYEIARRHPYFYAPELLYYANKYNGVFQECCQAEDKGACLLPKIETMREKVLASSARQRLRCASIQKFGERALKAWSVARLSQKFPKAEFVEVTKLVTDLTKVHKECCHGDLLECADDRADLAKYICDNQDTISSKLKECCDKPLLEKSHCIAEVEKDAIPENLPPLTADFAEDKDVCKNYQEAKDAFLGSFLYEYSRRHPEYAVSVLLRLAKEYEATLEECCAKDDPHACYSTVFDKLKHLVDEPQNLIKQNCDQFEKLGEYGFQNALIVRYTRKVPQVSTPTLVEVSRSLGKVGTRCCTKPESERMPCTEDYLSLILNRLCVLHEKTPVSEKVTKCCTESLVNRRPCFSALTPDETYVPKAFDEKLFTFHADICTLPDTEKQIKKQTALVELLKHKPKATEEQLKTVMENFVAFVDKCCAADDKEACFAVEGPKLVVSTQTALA
In short: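 BSA, 10 µM, in 0.1 M phosphate buffer pH 7.4, titrated with compound (0–20 µM per the figure; diluted from 10⁻³ mol L⁻¹ DMSO stocks). Run at 300 K in a 1 cm quartz cell. UV spectra taken 200–800 nm after 5 min equilibration; fluorescence excited at 280 nm, emission 351 nm, slit 10 nm. K is the intercept/slope ratio of a linear fit of 1/(A₀−A) or 1/(F₀−F) vs 1/[compound].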

A549 [18] = experiment: Growth inhibition of human A549/ATCC cells assessed as cell growth at 10 uM incubated for 48 hrs by sulforhodamine B assay; format: functional; details: A549, 48 h, read-out: Activity
In short: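 One-dose screen at 10 µM final. Cells are plated at 5,000–40,000 per well according to doubling time and preincubated 24 h at 37 °C, 5% CO₂. Compound (DMSO stock diluted in medium with 50 µg/ml gentamicin) is then added for 48 h. Growth percent is read by sulforhodamine B staining, absorbance at 515 nm.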

[19] = read-out: LC50 (the source's name)
[20] = read-out: pLC50 (the source's name) (converted)

Clc1ccc(-c2nc(Nc3ccc(-c4nc5ccccc5[nH]4)cc3)nc(N3CCOCC3)n2)cc1
growth at 100 µM [1]: -30%
growth at 100 µM [2]: -41%
GI50 ([3]; read-out: GI50): 0.358 µM
GI50 ([3]; read-out: pGI50 (converted)): 0.355 µM
GI50 ([4]; read-out: GI50): 1.04 µM
CC50 [4, 19]: 5.53 µM
TGI ([4]; read-out: TGI): 2.4 µM
GI50 ([4]; read-out: pGI50 (converted)): 1.05 µM
CC50 [4, 20]: 5.5 µM
TGI ([4]; read-out: pTGI (converted)): 2.4 µM
GI50 ([5]; read-out: GI50): 1.84 µM
CC50 [5, 19]: 100 µM
TGI ([5]; read-out: TGI): 3.28 µM
GI50 ([5]; read-out: pGI50 (converted)): 1.82 µM
CC50 [5, 20]: 100 µM
TGI ([5]; read-out: pTGI (converted)): 3.31 µM
GI50 (A498 [6]; read-out: GI50): 1.69 µM
TGI (A498 [6]; read-out: TGI): 3.29 µM
GI50 (A498 [6]; read-out: pGI50 (converted)): 1.7 µM
TGI (A498 [6]; read-out: pTGI (converted)): 3.31 µM
growth at 0.01 µM [7]: 93%
growth at 0.01 µM [8]: 79%
growth at 0.01 µM [9]: 98%
growth at 0.1 µM (SR [10]): -5%
growth at 0.1 µM (A549 [11]): 99%
growth at 0.1 µM (NCI-H23): 92%
growth at 10 µM [12]: -96%
growth at 100 µM (SR [13]): 5%
growth at 100 µM (A549 [14]): -53%
growth at 100 µM (NCI-H522): -41%
growth at 100 µM [15]: -51%
growth at 100 µM (A498 [16]): -48%
growth at 0.1 µM (MDA-MB-468): 112%
growth at 0.01 µM (NCI-H322M): 96%
growth at 0.01 µM [17]: 97%
K (Albumin): 1 ×10⁵ /M
growth at 10 µM (A549 [18]): -75.2%

c1ccc2[nH]c(-c3ccc(Nc4nc(N5CCCCC5)nc(N5CCOCC5)n4)cc3)nc2c1
growth at 100 µM [1]: -46%
growth at 100 µM [2]: -36%
GI50 ([3]; read-out: GI50): 3.74 µM
CC50 [3, 19]: > 100 µM
TGI ([3]; read-out: TGI): > 100 µM
GI50 ([3]; read-out: pGI50 (converted)): 3.72 µM
CC50 [3, 20]: > 100 µM
TGI ([3]; read-out: pTGI (converted)): > 100 µM
GI50 ([4]; read-out: GI50): 3.98 µM
CC50 [4, 19]: > 100 µM
TGI ([4]; read-out: TGI): 25.4 µM
GI50 ([4]; read-out: pGI50 (converted)): 3.98 µM
CC50 [4, 20]: > 100 µM
TGI ([4]; read-out: pTGI (converted)): 25.1 µM
GI50 ([5]; read-out: GI50): 2.37 µM
CC50 [5, 19]: 26.9 µM
TGI ([5]; read-out: TGI): 5.43 µM
GI50 ([5]; read-out: pGI50 (converted)): 2.34 µM
CC50 [5, 20]: 26.9 µM
TGI ([5]; read-out: pTGI (converted)): 5.37 µM
GI50 (A498 [6]; read-out: GI50): 1.77 µM
CC50 (A498 [6]; [19]): 9.89 µM
TGI (A498 [6]; read-out: TGI): 4.18 µM
GI50 (A498 [6]; read-out: pGI50 (converted)): 1.78 µM
CC50 (A498 [6]; [20]): 10 µM
TGI (A498 [6]; read-out: pTGI (converted)): 4.17 µM
growth at 0.01 µM [7]: 96%
growth at 0.01 µM [8]: 85%
growth at 0.01 µM [9]: 96%
growth at 0.1 µM (SR [10]): 88%
growth at 0.1 µM (A549 [11]): 96%
growth at 0.1 µM (NCI-H23): 93%
growth at 10 µM [12]: -4%
growth at 100 µM (SR [13]): -11%
growth at 100 µM (A549 [14]): -12%
growth at 100 µM (NCI-H522): -29%
growth at 100 µM [15]: -32%
growth at 100 µM (A498 [16]): -90%
growth at 0.1 µM (MDA-MB-468): 100%
growth at 0.01 µM (NCI-H322M): 90%
growth at 0.01 µM [17]: 94%
K (Albumin): 9.7 ×10⁴ /M
growth at 10 µM (A549 [18]): 13.9%
